Data set [1] deals with Pseudomonas aeruginosa. As to the kind of experiment: Inhibition of Pseudomonas aeruginosa PvdP tyrosinase up to 100 uM relative to control. Particulars: dose microM <=100.
Data set [2] is described as follows: Inhibition of Pseudomonas aeruginosa PvdP tyrosinase.
A further data set concerns the target Mushroom tyrosinase (Agaricus bisporus, UniProt O42713+Q00024+C7FF04+C7FF05). Briefly: Inhibition of mushroom tyrosinase.
A short description of data set [3]: Selectivity ratio of IC50 for mushroom tyrosinase to IC50 for Pseudomonas aeruginosa PvdP tyrosinase.
Data set [4] concerns Pseudomonas aeruginosa. Briefly: Non-competitive inhibition of Pseudomonas aeruginosa PvdP tyrosinase assessed as Vmax at 0.2 uM by Lineweaver-Burk double reciprocal plot analysis (reference value: 0.0155 1/min).
The subject of data set [5] is Pseudomonas aeruginosa. Briefly: Non-competitive inhibition of Pseudomonas aeruginosa PvdP tyrosinase assessed as Km at 0.2 uM by Lineweaver-Burk double reciprocal plot analysis (reference value: 1.136 mM).
Data set [6] concerns Pseudomonas aeruginosa. Briefly: Non-competitive inhibition of Pseudomonas aeruginosa PvdP tyrosinase assessed as Vmax at 0.5 uM by Lineweaver-Burk double reciprocal plot analysis (reference value: 0.0155 1/min).
Data set [7] has as its system Pseudomonas aeruginosa. Briefly: Non-competitive inhibition of Pseudomonas aeruginosa PvdP tyrosinase assessed as Km at 0.5 uM by Lineweaver-Burk double reciprocal plot analysis (reference value: 1.136 mM).
Data set [8] concerns Pseudomonas aeruginosa. Briefly: Inhibition of Pseudomonas aeruginosa PvdP tyrosinase mutant at 1 uM.
Data set [9] is described as follows: (§1) Inhibition of PvdP tyrosinase in Pseudomonas aeruginosa PAO1 assessed as reduction in pyoverdin production incubated for 24 hrs in low iron medium. The method in brief:
(§2)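 P. aeruginosa PAO1 grown 24 h in low-iron medium with a serial dilution of compound (200 - 0.79 µM; final DMSO 1%). Vehicle 1% DMSO as negative control. After incubation, pyoverdine read at 405 nm and cell growth at 600 nm.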

The subject of data set [10] is Pseudomonas aeruginosa PAO1. The description is as §1. The procedure, abridged:
as §2

Active and inactive are the calls of the source. No cut-off for these calls is given here. Some results are limits rather than exact numbers.

In general, inhibition refers to the change of the read-out against control, counted positive when it falls. As usually defined, the IC50 is the concentration at which inhibition is half-maximal. Consider `NC(=O)Nc1ccccc1` [PHENYLUREA], for which the inhibition in the data set on Pseudomonas aeruginosa [1] was less than 50%. The IC50 entry in data set [2] was “Not Active”.

As for `S=C(NCc1ccccc1)Nc1ccccc1`, in data set [2] (read-out: IC50), the IC50 is 19.4 µM.

In the case of `COc1ccc(CN=C(S)Nc2ccccc2)cc1`, the IC50 in data set [2] (read-out: IC50) turned out to be 19.3 µM.

Consider `Fc1cccc(Cl)c1NC(=S)Nc1ccccc1`, for which the IC50 result in data set [2] is recorded as “Not Active”.

For the molecule `S=C(NCc1c(Cl)cccc1Cl)Nc1ccccc1`, the IC50 against Mushroom tyrosinase was more than 500 µM; in data set [2] (read-out: IC50), 7.6 µM. Besides, the “Ratio IC50” value in [3] is more than 500.

Regarding `Fc1ccc(CCNC(=S)Nc2ccccc2)cc1`, in data set [2] (read-out: IC50), the half-inhibitory concentration (IC50) is 22.6 µM.

As to `CN(C)c1ccc(NC(=S)NCc2ccc(Cl)cc2)cc1`, the IC50 in data set [2] (read-out: IC50) turned out to be 14.3 µM.

In the case of `NC(=S)Nc1ccccc1` [PHENYLTHIOUREA], the concentration for half-maximal inhibition (IC50) in data set [2] (read-out: IC50) worked out at 174 µM.

One may read the Km as the concentration of substrate that gives half-maximal velocity. `S=C(NCc1ccc(Cl)cc1)Nc1ccccc1`: the Vmax with Pseudomonas aeruginosa [4] was found to be 0.0126 min⁻¹; in the data set on Pseudomonas aeruginosa [6], 0.0111 min⁻¹. In addition, the IC50 came to 328 µM against Mushroom tyrosinase, 44.9 µM in data set [9] and 0.57 µM in data set [2] (read-out: IC50). Also, the Michaelis-Menten constant (Km) in the data set on Pseudomonas aeruginosa [5] amounted to 1130 µM; with Pseudomonas aeruginosa [7], 1140 µM. The inhibition entry with Pseudomonas aeruginosa [8] was “inactive”. Besides, the “Ratio IC50” value in data set [3] is more than 500. In [10], the inhibition entry is “Dose-dependent effect”.

For the molecule `S=C(NCc1ccc(Br)cc1)Nc1ccccc1`, the concentration for half-maximal inhibition (IC50) in [2] (read-out: IC50) came to 23.5 µM.

With `C=CCNC(=S)Nc1ccccc1`, in data set [2], the half-maximal inhibitory concentration (IC50) result is listed as “Not Active”.

For the molecule `Fc1ccc(CNC(=S)Nc2ccccc2)cc1`, the half-inhibitory concentration (IC50) in data set [2] (read-out: IC50) is 13.6 µM.

As to `S=C(NCc1ccccc1Cl)Nc1ccccc1`, the IC50 at Mushroom tyrosinase is more than 500 µM; in data set [2] (read-out: IC50), 7.9 µM. The “Ratio IC50” value in [3] is on record as more than 500.

As to `Cc1ccc(NC(=S)NCc2ccc(Cl)cc2)cc1`, the concentration for half-maximal inhibition (IC50) in data set [2] (read-out: IC50) came to 22.3 µM.

Turning to `CNC(=S)Nc1ccccc1`, the IC50 result in data set [2] is “Not Active”.

The values above are taken from ChEMBL document CHEMBL4725313, “Development of phenylthiourea derivatives as allosteric inhibitors of pyoverdine maturation enzyme PvdP tyrosinase” (Bioorg Med Chem Lett, 2020).
